Laboratory results as given in article PMC11375721 (ACS Omega, 2024).

Legend:
A549-PDL1 xenografts [1] = experiment: In vivo pretargeting biodistribution; set-up: species or system mice; conditions: 1 h after [^18F]PEG12-Tz; for A549-PDL1 tumor uptake / blood uptake / lung uptake / tumor/blood / tumor/muscle / bone uptake / brain uptake / gall bladder uptake / heart uptake / intestine uptake / kidney uptake / liver uptake / muscle uptake / spleen uptake / stomach uptake: n = 3; for tumor/blood / tumor/muscle: biodistribution
Outline: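 Male BALB/c nude mice (4–6 weeks, 13–18 g) received 5 × 10^6 A549-PDL1 and A549 cells in PBS subcutaneously behind the right armpit and were used once tumors reached 5–10 mm. Durvalumab-TCO or atezolizumab-TCO (300 μg in 150 μL PBS) was given i.v. by tail vein. After 24, 48 or 72 h, [18F]PEG12-Tz (1.85 MBq) was given i.v. Mice were killed 1 h later, and organs were weighed, γ-counted and expressed as %ID/g; n = 3. Controls: radioligand alone; blocking by co-injection of 50-fold molar excess atezolizumab plus 50 μg unlabeled tetrazine.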

A549-PDL1 cells = experiment: Cellular uptake and internalization; assay type: cell-based
Outline: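 A549 cells stably transfected with PD-L1 by lentiviral infection, grown in RPMI-1640 with 15% FBS at 37 °C, 5% CO2. Cells were incubated with in vitro ligated [18F]Tz-TCO-antibody for 30, 60, 120 and 180 min at 37 °C, then washed twice in ice-cold PBS. Surface activity was stripped with glycine HCl (1 mol/L, pH 2.2) for 10 min at 37 °C. The lysate gave the internalized fraction; washes plus lysate gave total uptake, γ-counted. Three experiments, each in triplicate.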

PD-L1 = PD-L1 (Homo sapiens, UniProt Q9NZQ7); experiment: Saturation binding on A549-PDL1 cells; conditions: 37 °C, 1 h
PD-L1, sequence (Q9NZQ7 19-290): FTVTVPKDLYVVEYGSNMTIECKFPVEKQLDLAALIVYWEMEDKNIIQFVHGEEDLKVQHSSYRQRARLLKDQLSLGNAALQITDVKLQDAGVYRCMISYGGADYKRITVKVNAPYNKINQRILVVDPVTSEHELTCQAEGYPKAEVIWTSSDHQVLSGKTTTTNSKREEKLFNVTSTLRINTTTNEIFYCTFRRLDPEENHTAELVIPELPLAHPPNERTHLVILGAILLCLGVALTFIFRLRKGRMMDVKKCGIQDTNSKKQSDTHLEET
Outline: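 Antibody-TCO was ligated with [18F]Tz in PBS (pH 7) at room temperature, and the purified conjugate was added at 0.08–10 nM to A549-PDL1 cells (2 × 10^5/well) for 1 h at 37 °C. Nonspecific binding used 100-fold excess unlabeled antibody added 1 h beforehand. Cell-bound activity was γ-counted. Each condition was run in triplicate, and Kd came from one-site specific-binding nonlinear regression.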

A549-PDL1 xenografts [2] = experiment: Pretargeted micro-PET/CT imaging; assay type: in vivo, mice; conditions: for A549-PDL1 tumor uptake (PET): 1 h postinjection of [^18F]PEG12-Tz
[3] = Estimated human dosimetry
Outline: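 Male nude mice bearing A549-PDL1 xenografts were imaged by micro-PET/CT under 2–3% isoflurane on a heating pad, with OSEM reconstruction and %ID/g quantification. Pretargeted arm: atezolizumab-TCO 300 μg i.v., then 48 h later the 18F-tetrazine (3.7 MBq) i.v. Direct arm: [18F]Tz-TCO-atezolizumab 7.4 MBq/mouse i.v., imaged at 1, 2, 4, 6 and 8 h. Mouse data were extrapolated to human organ doses.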

## atezolizumab-TCO: atezolizumab (anti-PD-L1 antibody) modified with TCO-PEG4-NHS Ester, average 8 TCO per antibody
A549-PDL1 xenografts [1]; 48 h after antibody-TCO 300 μg
  A549-PDL1 tumor uptake: 1.65 ± 0.15 % ID/g
  blood uptake: 1.86 ± 0.15 % ID/g
  lung uptake: 1.65 ± 0.11 % ID/g
A549-PDL1 xenografts [1]; 48 h after atezolizumab-TCO
  uptake in other organs such as the liver, muscles, bones, and intestines: < 0.96 % ID/g

## [^18F]Tz-TCO-durvalumab: in vitro ligation product of [^18F]Tz with durvalumab-TCO
A549-PDL1 cells; 30 min
  cellular uptake: 5.13 % ID/10^6 cells
A549-PDL1 cells; 180 min
  cellular uptake: 8.40 % ID/10^6 cells
  internalization rate: 73.2%
PD-L1
  Kd: 2.39 nM

## durvalumab-TCO: durvalumab (anti-PD-L1 antibody) modified with TCO-PEG4-NHS Ester, average 12 TCO per antibody
A549-PDL1 xenografts [1]; 24 h after antibody-TCO 300 μg
  A549-PDL1 tumor uptake: 2.52 ± 0.16 % ID/g
  blood uptake: 8.80 ± 0.50 % ID/g
  lung uptake: 7.06 ± 1.90 % ID/g
  tumor/blood: 0.29
  tumor/muscle: 3.51
A549-PDL1 xenografts [1]; 48 h after antibody-TCO 300 μg
  A549-PDL1 tumor uptake: 1.91 ± 0.38 % ID/g
A549-PDL1 xenografts [1]; 72 h after antibody-TCO 300 μg
  A549-PDL1 tumor uptake: 1.60 ± 0.23 % ID/g

## [^18F]Tz-TCO-atezolizumab: in vitro ligation product of [^18F]Tz with atezolizumab-TCO, directly labeled radioimmunoconjugate
A549-PDL1 cells; 30 min
  cellular uptake: 3.76 % ID/10^6 cells
A549-PDL1 cells; 180 min
  cellular uptake: 9.85 % ID/10^6 cells
  internalization rate: 98.1%
PD-L1
  Kd: 1.38 nM

## atezolizumab pretargeted: pretargeting pair: atezolizumab-TCO injected first, [^18F]PEG12-Tz 24-72 h later, ligated in vivo
A549-PDL1 xenografts [1]; 24 h after antibody-TCO 300 μg
  A549-PDL1 tumor uptake: 1.16 ± 0.06 % ID/g
  blood uptake: 1.72 ± 0.09 % ID/g
  bone uptake: 0.38 ± 0.07 % ID/g
  brain uptake: 0.06 ± 0.01 % ID/g
  gall bladder uptake: 0.94 ± 0.11 % ID/g
  heart uptake: 0.93 ± 0.05 % ID/g
  intestine uptake: 0.51 ± 0.12 % ID/g
  kidney uptake: 2.04 ± 0.09 % ID/g
  liver uptake: 0.87 ± 0.08 % ID/g
  lung uptake: 1.78 ± 0.34 % ID/g
  muscle uptake: 0.26 ± 0.04 % ID/g
  spleen uptake: 0.71 ± 0.04 % ID/g
  stomach uptake: 0.40 ± 0.16 % ID/g
A549-PDL1 xenografts [1]; 48 h after antibody-TCO 300 μg
  A549-PDL1 tumor uptake: 1.65 ± 0.29 % ID/g
  blood uptake: 1.86 ± 0.15 % ID/g
  bone uptake: 0.28 ± 0.02 % ID/g
  brain uptake: 0.05 ± 0.01 % ID/g
  gall bladder uptake: 0.94 ± 0.24 % ID/g
  heart uptake: 1.02 ± 0.14 % ID/g
  intestine uptake: 0.62 ± 0.22 % ID/g
  kidney uptake: 2.82 ± 0.52 % ID/g
  liver uptake: 0.96 ± 0.18 % ID/g
  lung uptake: 1.65 ± 0.11 % ID/g
  muscle uptake: 0.31 ± 0.08 % ID/g
  spleen uptake: 0.71 ± 0.12 % ID/g
  stomach uptake: 0.37 ± 0.06 % ID/g
A549-PDL1 xenografts [1]; 72 h after antibody-TCO 300 μg
  A549-PDL1 tumor uptake: 0.90 ± 0.23 % ID/g
  blood uptake: 1.48 ± 0.50 % ID/g
  bone uptake: 0.38 ± 0.03 % ID/g
  brain uptake: 0.05 ± 0.01 % ID/g
  gall bladder uptake: 0.63 ± 0.21 % ID/g
  heart uptake: 0.74 ± 0.28 % ID/g
  intestine uptake: 0.55 ± 0.15 % ID/g
  kidney uptake: 2.22 ± 0.37 % ID/g
  liver uptake: 0.71 ± 0.16 % ID/g
  lung uptake: 0.92 ± 0.06 % ID/g
  muscle uptake: 0.29 ± 0.06 % ID/g
  spleen uptake: 0.81 ± 0.13 % ID/g
  stomach uptake: 0.32 ± 0.11 % ID/g
A549-PDL1 xenografts [2]; 24 h interval
  A549-PDL1 tumor uptake (PET): 0.79 ± 0.06 % ID/g
A549-PDL1 xenografts [2]; 48 h interval
  A549-PDL1 tumor uptake (PET): 0.94 ± 0.16 % ID/g
A549-PDL1 xenografts [2]; 72 h interval
  A549-PDL1 tumor uptake (PET): 0.41 ± 0.04 % ID/g
A549-PDL1 xenografts [2]; co-injection of unmodified anti-PD-L1 antibody or unlabeled tetrazine
  accumulation in A549-PDL1 tumors under blocking: could be blocked
[3]; estimated human
  lowering of total effective dose versus [^18F]Tz-TCO-atezolizumab: over 7.5 fold
[3]; for men, as printed in main text
  effective internal radiation dose: 1.15 × 10^–3 μSv/MBq

## durvalumab pretargeted: pretargeting pair: durvalumab-TCO injected first, [^18F]PEG12-Tz 24-72 h later, ligated in vivo
A549-PDL1 xenografts [1]; 24 h after antibody-TCO 300 μg
  A549-PDL1 tumor uptake: 2.52 ± 0.16 % ID/g
  blood uptake: 8.80 ± 0.50 % ID/g
  bone uptake: 1.16 ± 0.27 % ID/g
  brain uptake: 0.29 ± 0.07 % ID/g
  gall bladder uptake: 1.29 ± 0.08 % ID/g
  heart uptake: 2.66 ± 0.49 % ID/g
  intestine uptake: 0.54 ± 0.14 % ID/g
  kidney uptake: 3.12 ± 0.31 % ID/g
  liver uptake: 1.93 ± 0.59 % ID/g
  lung uptake: 7.06 ± 1.90 % ID/g
  muscle uptake: 0.72 ± 0.10 % ID/g
  spleen uptake: 1.27 ± 0.22 % ID/g
  stomach uptake: 0.50 ± 0.06 % ID/g
  tumor/blood: 0.29 ± 0.04
  tumor/muscle: 3.51 ± 0.75
A549-PDL1 xenografts [1]; 48 h after antibody-TCO 300 μg
  A549-PDL1 tumor uptake: 1.91 ± 0.38 % ID/g
  blood uptake: 6.08 ± 1.82 % ID/g
  bone uptake: 0.98 ± 0.26 % ID/g
  brain uptake: 0.16 ± 0.04 % ID/g
  gall bladder uptake: 1.11 ± 0.35 % ID/g
  heart uptake: 1.57 ± 0.27 % ID/g
  intestine uptake: 0.40 ± 0.07 % ID/g
  kidney uptake: 2.68 ± 0.46 % ID/g
  liver uptake: 1.19 ± 0.23 % ID/g
  lung uptake: 3.19 ± 1.02 % ID/g
  muscle uptake: 0.56 ± 0.20 % ID/g
  spleen uptake: 0.48 ± 0.34 % ID/g
  stomach uptake: 0.33 ± 0.09 % ID/g
  tumor/blood: 0.31 ± 0.07
  tumor/muscle: 3.39 ± 0.46
A549-PDL1 xenografts [1]; 72 h after antibody-TCO 300 μg
  A549-PDL1 tumor uptake: 1.60 ± 0.23 % ID/g
  blood uptake: 5.29 ± 0.50 % ID/g
  bone uptake: 0.53 ± 0.04 % ID/g
  brain uptake: 0.14 ± 0.01 % ID/g
  gall bladder uptake: 0.99 ± 0.22 % ID/g
  heart uptake: 1.40 ± 0.28 % ID/g
  intestine uptake: 0.51 ± 0.15 % ID/g
  kidney uptake: 2.27 ± 0.37 % ID/g
  liver uptake: 1.01 ± 0.16 % ID/g
  lung uptake: 2.01 ± 0.06 % ID/g
  muscle uptake: 0.43 ± 0.06 % ID/g
  spleen uptake: 0.62 ± 0.13 % ID/g
  stomach uptake: 0.75 ± 0.28 % ID/g
  tumor/blood: 0.30 ± 0.02
  tumor/muscle: 3.68 ± 0.98
